Km data for 16 molecules are collected here from publication PMC2906805 (The open enzyme inhibition journal, 2009).

The target of this assay is T1, PMPMEase (EPL, esterase from porcine liver) (Sus scrofa, UniProt Q29550).
T1 sequence (Q29550 19-566): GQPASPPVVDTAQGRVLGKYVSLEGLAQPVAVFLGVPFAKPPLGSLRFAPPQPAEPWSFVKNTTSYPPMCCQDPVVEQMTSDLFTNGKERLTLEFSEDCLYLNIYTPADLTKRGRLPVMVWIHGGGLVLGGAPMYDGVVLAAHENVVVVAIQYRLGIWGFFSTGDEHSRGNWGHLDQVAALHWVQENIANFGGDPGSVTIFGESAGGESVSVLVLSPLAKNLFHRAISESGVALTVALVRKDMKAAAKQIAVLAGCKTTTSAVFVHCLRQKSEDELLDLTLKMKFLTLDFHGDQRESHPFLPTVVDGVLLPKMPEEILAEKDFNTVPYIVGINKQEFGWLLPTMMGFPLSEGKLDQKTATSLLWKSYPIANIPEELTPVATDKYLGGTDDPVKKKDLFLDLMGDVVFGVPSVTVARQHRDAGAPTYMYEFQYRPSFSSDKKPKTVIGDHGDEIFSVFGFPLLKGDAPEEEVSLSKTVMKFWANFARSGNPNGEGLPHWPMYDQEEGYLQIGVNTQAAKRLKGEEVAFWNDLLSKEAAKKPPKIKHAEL
Briefly: HPLC product assay with UV detection, Michaelis-Menten fit. The class given is biochemical. In a few lines: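 Commercial porcine liver esterase (0.1 to 5 µg per assay, depending on substrate) was incubated with varying concentrations of S-alkylated cysteinyl ester substrates in 100 mM Tris-HCl, pH 7.4, with 5% DMSO at 37°C. Reactions were stopped, and acid products were quantified by reversed-phase HPLC at 260 nm (p-nitrobenzoyl substrates) or 214 nm (others). Base-hydrolysed substrate standards supplied the calibration. Km came from a Michaelis-Menten fit.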

The structures appear in SMILES notation.

Regarding `COC(=O)[C@H](CSC/C=C(\C)CC/C=C(\C)CCC=C(C)C)NC(=O)c1ccc([N+](=O)[O-])cc1` [RD-PNB, (R)-methyl 3-((2E,6E)-3,7,11-trimethyldodeca-2,6,10-trienylthio)-2-(4-nitrobenzamido)propanoate], the Km (in general, the substrate concentration at which the rate is half of its maximum) worked out at 29 ± 2.2 µM.
To `COC(=O)[C@H](CSC/C=C(\C)CCC=C(C)C)NC(=O)c1ccc([N+](=O)[O-])cc1` [L-72, (R)-methyl 3-((E)-3,7-dimethylocta-2,6-dienylthio)-2-(4-nitrobenzamido)propanoate] belongs 87 ± 12 µM.
To `COC(=O)[C@@H](CSC/C=C(\C)CC/C=C(\C)CCC=C(C)C)NC(=O)c1ccc([N+](=O)[O-])cc1` [L-70, (S)-methyl 3-((2E,6E)-3,7,11-trimethyldodeca-2,6,10-trienylthio)-2-(4-nitrobenzamido)propanoate] belongs 11 ± 0.9 µM.
To `COC(=O)[C@H](CSCC[C@H](C)CCC=C(C)C)NC(=O)c1ccc([N+](=O)[O-])cc1` [L-86, (R)-methyl 3-((R)-3,7-dimethyloct-6-enylthio)-2-(4-nitrobenzamido)propanoate] belongs 53 ± 7 µM.
Turning to `COC(=O)CNC(=O)c1ccc([N+](=O)[O-])cc1` [L-102, methyl 2-(4-nitrobenzamido)acetate], the Km came to 400 ± 115 µM.
To `CC(C)=CCC/C(C)=C/CC/C(C)=C/CSC[C@H](NC(=O)c1ccc([N+](=O)[O-])cc1)C(=O)OC(C)C` [L-75, (R)-isopropyl 3-((2E,6E)-3,7,11-trimethyldodeca-2,6,10-trienylthio)-2-(4-nitrobenzamido)propanoate] belongs 5.9 ± 0.7 µM.
Regarding `CCOC(=O)[C@H](CSC/C=C(\C)CC/C=C(\C)CCC=C(C)C)NC(=O)c1ccc([N+](=O)[O-])cc1` [L-76, (R)-ethyl 3-((2E,6E)-3,7,11-trimethyldodeca-2,6,10-trienylthio)-2-(4-nitrobenzamido)propanoate], the Km came out at 11 ± 0.9 µM.
To `COC(=O)[C@H](CSCCC(C)C)NC(=O)c1ccc([N+](=O)[O-])cc1` [L-81, (R)-methyl 2-(4-nitrobenzamido)-3-(isopentylthio)propanoate] belongs 960 ± 180 µM; to `COC(=O)[C@H](CSCc1ccccc1)NC(=O)c1ccc([N+](=O)[O-])cc1` [L-93, (R)-methyl 2-(4-nitrobenzamido)-3-(benzylthio)propanoate], 40.5 ± 3.7 µM; to `COC(=O)[C@H](CSCC=C(C)C)NC(=O)c1ccc([N+](=O)[O-])cc1` [L-77, (R)-methyl 3-(3-methylbut-2-enylthio)-2-(4-nitrobenzamido) propanoate], 294 ± 25 µM.
To `COC(=O)[C@H](CSC/C=C(\C)CC/C=C(\C)CCC=C(C)C)NC(=O)CNC(=O)c1ccc([N+](=O)[O-])cc1` [RD-18, N-(4-Nitrobenzoylglycyl)-S-(trans, trans-farnesyl)cysteine methyl ester] belongs 8.4 ± 0.89 µM; to `COC(=O)[C@H](CSC/C=C(\C)CC/C=C(\C)CC/C=C(\C)CCC=C(C)C)NC(=O)c1ccc([N+](=O)[O-])cc1` [L-80, (R)-methyl 3-((2E,6E,10E)-3,7,11,15-tetramethylhexadeca-2,6,10,14-tetraenylthio)-2-(4-nitrobenzamido) propanoate], 15 ± 2.7 µM; to `CCSC[C@H](NC(=O)c1ccc([N+](=O)[O-])cc1)C(=O)OC` [L-74, (R)-methyl 2-(4-nitrobenzamido)-3-(ethylthio)propanoate], 505 ± 63 µM.
To `COC(=O)[C@H](CSCC[C@@H](C)CCC=C(C)C)NC(=O)c1ccc([N+](=O)[O-])cc1` [L-83, (R)-methyl 3-((S)-3,7-dimethyloct-6-enylthio)-2-(4-nitrobenzamido)propanoate] belongs 56 ± 9.6 µM.
`COC(=O)[C@H](C)NC(=O)c1ccc([N+](=O)[O-])cc1` [L-111, (S)-methyl 2-(4-nitrobenzamido)propanoate]: the Km worked out at 300 ± 38 µM.
To `COC(=O)[C@@H](CSC/C=C(\C)CC/C=C(\C)CCC=C(C)C)NC(C)=O` [L-69, (S)-methyl 3-((2E,6E)-3,7,11-trimethyldodeca-2,6,10-trienylthio)-2-acetamidopropanoate] belongs 21 ± 4.2 µM.
